Experimental findings from ChEMBL document CHEMBL2331436, “Antimicrobial phenolics and unusual glycerides from Helichrysum italicum subsp. microphyllum” (2013) are described below.

In brackets after ≈: the same amount, converted by molar mass.

Broadly, the MIC is the smallest concentration in the dilution series that meets the test's criterion for growth inhibition. The low end stands for a more susceptible organism, the high end for a less susceptible organism.

What all share (format): functional
Assay [1] relates to Staphylococcus aureus. As to the kind of experiment: Antibacterial activity against epidemic methicillin-resistant Staphylococcus aureus EMRSA-15 after 18 hrs by MTT assay. The note with it: EMRSA-15, 18 h. The essentials:
(§1)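 MIC by broth microdilution in Mueller-Hinton broth with 20 mg/L Ca2+ and 10 mg/L Mg2+. Strains were grown overnight on nutrient agar at 37 °C. Agents were dissolved in DMSO, diluted in broth to a 512 mg/L stock, and serially diluted to a final 128−0.25 range with inoculum. Plates ran in duplicate for 18 h at 37 °C, then […] methanolic MTT for 30 min, scored by blue colour.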
(Tetrazolium assays rely on reduction of a dye to a coloured formazan, in cell work by metabolically active cells.)

In assay [2] the test system is Staphylococcus aureus. The experiment in a line: Antibacterial activity against Staphylococcus aureus ATCC 25923 after 18 hrs by MTT assay. The following applies: ATCC 25923, 18 h. Summed up:
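Strain grown overnight at 37 °C on nutrient agar before assay. MIC by broth microdilution in Mueller-Hinton broth with 20 mg/L Ca2+ and 10 mg/L Mg2+. Agents in DMSO, diluted in MHB to a 512 mg/L stock, then serially diluted to a final 128−0.25 […]. Duplicates, 18 h at 37 °C, then 5 mg/L methanolic MTT for 30 min; colour read-out.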

Assay [3] relates to Staphylococcus aureus. As to the kind of experiment: Antibacterial activity against Staphylococcus aureus XU212 overexpressing TetK tetracycline efflux pump after 18 hrs by MTT assay. The note with it: XU212, 18 h. Summed up: as §1
The test system of assay [4] is Staphylococcus aureus. The experiment in a line: Antibacterial activity against Staphylococcus aureus RN4220 overexpressing MsrA macrolide efflux protein after 18 hrs by MTT assay. The note with it: RN4220, 18 h. The essentials:
as §1

Assay [5] concerns Staphylococcus aureus. As to the kind of experiment: Antibacterial activity against Staphylococcus aureus 1199B overexpressing NorA pump after 18 hrs by MTT assay. The essentials:
as §1

Assay [6] relates to Staphylococcus aureus. As to the kind of experiment: Antibacterial activity against epidemic methicillin-resistant Staphylococcus aureus EMRSA-16 after 18 hrs by MTT assay. The note with it: EMRSA-16, 18 h. The essentials:
as §1

For the compound `C=C(COC(=O)CC)[C@H]1Cc2cc(C(C)=O)ccc2O1` [PROPANOYLBITALIN A], the MIC against Staphylococcus aureus [1], against Staphylococcus aureus [2], with Staphylococcus aureus [3], against Staphylococcus aureus [4], against Staphylococcus aureus [5] and against Staphylococcus aureus [6] was greater than 128 µg/mL throughout.

For `CCCc1oc(=O)c(C(c2ccccc2)c2c(O)c(CC=C(C)C)c(O)c(C(C)=O)c2O)c(O)c1C(C)C` (stereo unspecified), the MIC in the assay on Staphylococcus aureus [1] came to 6 µg/mL (≈ 11.5 µM); in the assay on Staphylococcus aureus [2], 8 µg/mL (≈ 15.4 µM); in the assay with Staphylococcus aureus [3] it was 4 µg/mL (≈ 7.68 µM); in the assay on Staphylococcus aureus [4] it was 2 µg/mL (≈ 3.84 µM); against Staphylococcus aureus [5], 16 µg/mL (≈ 30.7 µM); with Staphylococcus aureus [6] it was 8 µg/mL (≈ 15.4 µM).

Consider `C=C(COC(=O)CCC(C)C)[C@H]1Cc2cc(C(C)=O)ccc2O1`, for which the MIC against Staphylococcus aureus [1], in the assay on Staphylococcus aureus [2], against Staphylococcus aureus [3], against Staphylococcus aureus [4], against Staphylococcus aureus [5] and in the assay on Staphylococcus aureus [6] was greater than 128 µg/mL throughout.

For the compound `CCc1oc(=O)c(Cc2c(O)c(C)c(CC)oc2=O)c(O)c1C` [HELIPYRONE], the MIC in the assay with Staphylococcus aureus [1] is greater than 128 µg/mL; against Staphylococcus aureus [2], 64 µg/mL (≈ 200 µM); in the assay with Staphylococcus aureus [3], greater than 128 µg/mL; in the assay on Staphylococcus aureus [4], 12 µg/mL (≈ 37.5 µM); in the assay on Staphylococcus aureus [5], greater than 128 µg/mL; in the assay on Staphylococcus aureus [6], 128 µg/mL (≈ 400 µM).

For `C=C(COC(=O)CCCCCCCC)[C@H]1Cc2cc(C(C)=O)ccc2O1` [NONANOYLBITALIN A], the MIC against Staphylococcus aureus [1], in the assay on Staphylococcus aureus [2], against Staphylococcus aureus [3], with Staphylococcus aureus [4], in the assay on Staphylococcus aureus [5] and in the assay on Staphylococcus aureus [6] was greater than 128 µg/mL in each case.

For `CCc1oc(=O)c(Cc2c(O)c(CC=C(C)C)c(O)c(C(C)=O)c2O)c(O)c1CC`, the MIC was 2 µg/mL (≈ 4.8 µM) with Staphylococcus aureus [1]; 1 µg/mL (≈ 2.4 µM) in the assay on Staphylococcus aureus [2]; 16 µg/mL (≈ 38.4 µM) against Staphylococcus aureus [3]; 2 µg/mL (≈ 4.8 µM) in the assay on Staphylococcus aureus [4]; 1 µg/mL (≈ 2.4 µM) against Staphylococcus aureus [5]; 2 µg/mL (≈ 4.8 µM) with Staphylococcus aureus [6].

For the compound `CCc1c(C)oc(=O)c(C(C)c2c(O)c(CC=C(C)C)c(O)c(C(C)=O)c2O)c1O` (stereo unspecified), the MIC is 128 µg/mL (≈ 307 µM) in the assay on Staphylococcus aureus [1]; 64 µg/mL (≈ 154 µM) in the assay with Staphylococcus aureus [2]; greater than 128 µg/mL in the assay on Staphylococcus aureus [3]; 128 µg/mL (≈ 307 µM) in the assay on Staphylococcus aureus [4]; 128 µg/mL (≈ 307 µM) in the assay with Staphylococcus aureus [5]; 128 µg/mL (≈ 307 µM) with Staphylococcus aureus [6].

For the compound `COC(=O)/C=C/c1ccc(OC/C=C(\C)CCC=C(C)C)cc1`, the MIC against Staphylococcus aureus [1], in the assay with Staphylococcus aureus [2], against Staphylococcus aureus [3], in the assay on Staphylococcus aureus [4], in the assay with Staphylococcus aureus [5] and with Staphylococcus aureus [6] was greater than 128 µg/mL throughout.

For `CCc1oc(=O)c(Cc2c(O)c3c(c(C(C)=O)c2O)OC(C)(C)CC3)c(O)c1C` [CYCLOARZANOL A], the minimal inhibitory concentration (MIC) was 128 µg/mL (≈ 318 µM) in the assay on Staphylococcus aureus [1]; 32 µg/mL (≈ 79.5 µM) against Staphylococcus aureus [2]; 128 µg/mL (≈ 318 µM) in the assay with Staphylococcus aureus [3]; 32 µg/mL (≈ 79.5 µM) in the assay with Staphylococcus aureus [4]; 128 µg/mL (≈ 318 µM) against Staphylococcus aureus [5]; greater than 128 µg/mL with Staphylococcus aureus [6].

For the compound `CCCCCC(=O)C(c1c(O)c(CC=C(C)C)c(O)c(C(C)=O)c1O)c1c(O)c(CC)c(C)oc1=O` (stereo unspecified), the MIC in the assay on Staphylococcus aureus [1] worked out at 16 µg/mL (≈ 32 µM); against Staphylococcus aureus [2], 8 µg/mL (≈ 16 µM); with Staphylococcus aureus [3] it was 16 µg/mL (≈ 32 µM); against Staphylococcus aureus [4] it was 8 µg/mL (≈ 16 µM); in the assay on Staphylococcus aureus [5], 16 µg/mL (≈ 32 µM); against Staphylococcus aureus [6] it was 8 µg/mL (≈ 16 µM).

In the case of `CCc1oc(=O)c(Cc2c(O)c(CC=C(C)C)c(O)c(C(C)=O)c2O)c(O)c1C` [ARZANOL], the MIC against Staphylococcus aureus [1] amounted to 4 µg/mL (≈ 9.94 µM); with Staphylococcus aureus [2], 1 µg/mL (≈ 2.48 µM); against Staphylococcus aureus [3], 4 µg/mL (≈ 9.94 µM); with Staphylococcus aureus [4] it was 2 µg/mL (≈ 4.97 µM); with Staphylococcus aureus [5], 1 µg/mL (≈ 2.48 µM); with Staphylococcus aureus [6], 2 µg/mL (≈ 4.97 µM).

In the case of `CCc1oc(=O)c(Cc2c(O)c(C(C)=O)c(O)c3c2OC(C)(C)CC3)c(O)c1C` [CYCLOARZANOL B], the MIC in the assay with Staphylococcus aureus [1], with Staphylococcus aureus [2], against Staphylococcus aureus [3], in the assay with Staphylococcus aureus [4], against Staphylococcus aureus [5] and with Staphylococcus aureus [6] was greater than 128 µg/mL throughout.

`COC(=O)/C=C\c1ccc(OC/C=C(\C)CCC=C(C)C)cc1`: the minimal inhibitory concentration (MIC) in the assay on Staphylococcus aureus [1], against Staphylococcus aureus [2], in the assay with Staphylococcus aureus [3], against Staphylococcus aureus [4], in the assay with Staphylococcus aureus [5] and in the assay on Staphylococcus aureus [6] was greater than 128 µg/mL each time.

Take `C=C(COC(=O)C(C)C)[C@H]1Cc2cc(C(C)=O)ccc2O1`: the MIC against Staphylococcus aureus [1], in the assay on Staphylococcus aureus [2], against Staphylococcus aureus [3], against Staphylococcus aureus [4], in the assay with Staphylococcus aureus [5] and against Staphylococcus aureus [6] was greater than 128 µg/mL throughout.

Consider `C=C(COC(=O)CCCCCCC/C=C\CCCCCCCC)[C@H]1Cc2cc(C(C)=O)ccc2O1` [OLEOYLBITALIN A], for which the MIC against Staphylococcus aureus [1], in the assay with Staphylococcus aureus [2], with Staphylococcus aureus [3], against Staphylococcus aureus [4], against Staphylococcus aureus [5] and in the assay on Staphylococcus aureus [6] was greater than 128 µg/mL each time.

As to `C=C(COC(=O)C(C)CC)[C@H]1Cc2cc(C(C)=O)ccc2O1` (stereo partly specified), the MIC with Staphylococcus aureus [1], in the assay on Staphylococcus aureus [2], against Staphylococcus aureus [3], in the assay on Staphylococcus aureus [4], in the assay with Staphylococcus aureus [5] and in the assay on Staphylococcus aureus [6] was greater than 128 µg/mL each time.

In the case of `C=C(COC(C)=O)[C@H]1Cc2cc(C(C)=O)ccc2O1`, the MIC against Staphylococcus aureus [1], in the assay with Staphylococcus aureus [2], against Staphylococcus aureus [3], in the assay on Staphylococcus aureus [4], in the assay on Staphylococcus aureus [5] and in the assay with Staphylococcus aureus [6] was greater than 128 µg/mL each time.

Consider `CCc1oc(OC)c(Cc2c(O)c(CC=C(C)C)c(O)c(C(C)=O)c2O)c(=O)c1C` [METHYLARZANOL], for which the MIC with Staphylococcus aureus [1], in the assay on Staphylococcus aureus [2], against Staphylococcus aureus [3], against Staphylococcus aureus [4], against Staphylococcus aureus [5] and in the assay with Staphylococcus aureus [6] was greater than 128 µg/mL each time.

Take `CCn1cc(C(=O)O)c(=O)c2cc(F)c(N3CCNCC3)cc21` [NORFLOXACIN]: the MIC with Staphylococcus aureus [1] is 0.5 µg/mL (≈ 1.57 µM); in the assay on Staphylococcus aureus [2], 0.5 µg/mL (≈ 1.57 µM); in the assay with Staphylococcus aureus [3], 8 µg/mL (≈ 25.1 µM); against Staphylococcus aureus [4] it was 0.5 µg/mL (≈ 1.57 µM); in the assay with Staphylococcus aureus [5] it was 32 µg/mL (≈ 100 µM); in the assay on Staphylococcus aureus [6] it was 128 µg/mL (≈ 401 µM).

Consider `CCCc1oc(=O)c(C(C)c2c(O)c(CC=C(C)C)c(O)c(C(C)=O)c2O)c(O)c1C(C)C` (stereo unspecified), for which the minimum inhibitory concentration (MIC) against Staphylococcus aureus [1] was found to be 32 µg/mL (≈ 69.8 µM); against Staphylococcus aureus [2], 128 µg/mL (≈ 279 µM); against Staphylococcus aureus [3], 128 µg/mL (≈ 279 µM); in the assay with Staphylococcus aureus [4], 32 µg/mL (≈ 69.8 µM); against Staphylococcus aureus [5], 32 µg/mL (≈ 69.8 µM); with Staphylococcus aureus [6], 128 µg/mL (≈ 279 µM).

As to `CCC(C)C(=O)C(C)c1oc(=O)c(C)c(O)c1C` (stereo unspecified) [MICROPYRONE], the MIC with Staphylococcus aureus [1] was greater than 128 µg/mL; against Staphylococcus aureus [2], greater than 128 µg/mL; in the assay on Staphylococcus aureus [3] it was greater than 128 µg/mL; with Staphylococcus aureus [4], 128 µg/mL (≈ 507 µM); against Staphylococcus aureus [5] it was greater than 128 µg/mL; against Staphylococcus aureus [6], 128 µg/mL (≈ 507 µM).
